In ChEMBL document CHEMBL1138668, “Structural studies on bioactive compounds. 39. Biological consequences of the structural modification of DHFR-inhibitory 2,4-diamino-6-(4-substituted benzylamino-3-nitrophenyl)-6-ethylpyrimidines ('benzoprims')” (J Med Chem, 2004):

Tests used:
HCT-116 [1] = test: Growth inhibitory activity against human HCT116 cell line; assay type: functional
Summary of the method: (§1)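 HCT-116 or HT29 colon cells in RPMI 1640 with L-glutamine and 10% heat-inactivated FBS, 37 °C, 5% CO2. Cells were plated at densities suited to the growth rate and allowed to attach 4–24 h. Drug from 10 mM DMSO stocks was then added and cells incubated 4 days. MTT readout: 4 h with MTT, formazan dissolved in DMSO:glycine buffer (4:1), A550. A time-zero plate gave the starting density. Values are GI50, mean of three experiments.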

HT-29 [2] = test: Growth inhibitory activity against human HT-29 cell line in presence of Hypoxanthine thymidine(HT); assay type: functional
Summary of the method: (§2)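 Same 4-day MTT growth assay in HCT-116 or HT29 cells, with hypoxanthine 100 µM and thymidine 20 µM (final) added together with the drug. Hypoxanthine stock was in 10 mM NaOH and thymidine in water. Readout was A550 against a time-zero plate. GI50 is the mean of three experiments.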

HT-29 [3] = test: Growth inhibitory activity against human HT-29 cell line; assay type: functional; summary of the method: as §1
HCT-116 [4] = test: Growth inhibitory activity against human HCT116 cell line in presence of Hypoxanthine thymidine(HT); assay type: functional; summary of the method: as §2
Dihydrofolate reductase = biological target: T1, Dihydrofolate reductase (Rattus norvegicus, UniProt Q920D2); test: Inhibitory activity against rat liver Dihydrofolate reductase; details: read-out: I50
T1 sequence (Q920D2 whole entry): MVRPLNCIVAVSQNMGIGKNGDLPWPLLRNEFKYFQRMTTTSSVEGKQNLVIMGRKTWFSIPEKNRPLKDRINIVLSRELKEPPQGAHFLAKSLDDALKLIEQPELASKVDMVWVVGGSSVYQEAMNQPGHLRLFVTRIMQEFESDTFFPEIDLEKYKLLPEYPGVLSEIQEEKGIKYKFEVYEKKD

Row | Compound | GI50 (HCT-116 [1]) [µM] | GI50 (HT-29 [2]) [µM] | GI50 (HT-29 [3]) [µM] | GI50 (HCT-116 [4]) [µM] | IC50 (Dihydrofolate reductase) [µM]
1 | CCc1nc(N)nc(N)c1-c1ccc2[nH]c(-c3ccc(F)cc3)[n+]([O-])c2c1 | 17 | 39 | 46 | 22 | –
2 | CCc1nc(N)nc(N)c1-c1ccc(Cl)c([N+](=O)[O-])c1 | 0.25 | 40 | 3.8 | 38 | –
3 | CCc1nc(N)nc(N)c1-c1ccc(NCc2ccc(Cl)c(Cl)c2)c([N+](=O)[O-])c1 | – | – | – | – | 0.008
4 | CCc1nc(N)nc(N)c1-c1ccc2nn(-c3ccccc3)[n+]([O-])c2c1 | – | – | – | – | 2.7
5 | Nc1ncc(-c2ccc(NCc3ccc(F)cc3)c([N+](=O)[O-])c2)cn1 | 48 | 38 | 41 | 47 | –
6 | COc1cc(NCc2ccc3nc(N)nc(N)c3c2C)cc(OC)c1OC [TRIMETREXATE] | 0.01 | 21 | 0.01 | 19 | –
7 | CCc1nc(N)nc(N)c1-c1ccc2[nH]c(-c3ccc(Cl)cc3)[n+]([O-])c2c1 | 9 | > 50 | > 50 | 9 | –
8 | CCc1nc(N)nc(N)c1-c1ccc(N(C)Cc2ccccc2)c([N+](=O)[O-])c1 | 0.08 | 9.2 | 0.48 | 7.4 | –
9 | Nc1ncc(-c2ccc(Cl)c([N+](=O)[O-])c2)cn1 | > 50 | > 50 | > 50 | > 50 | –
10 | CCc1nc(N)nc(N)c1-c1ccc(NCc2ccccc2OC)c([N+](=O)[O-])c1 | 0.08 | 11.6 | 1.5 | 7.5 | –
11 | CN(Cc1ccccc1)c1ccc(-c2cnc(N)nc2)cc1[N+](=O)[O-] | > 50 | 17 | 14 | > 50 | –
12 | CN(Cc1cnc2nc(N)nc(N)c2n1)c1ccc(C(=O)N[C@@H](CCC(=O)O)C(=O)O)cc1 [METHOTREXATE] | 0.01 | > 50 | 0.07 | > 50 | –
13 | Nc1nc(N)c2[nH]c(Cc3ccc(Cl)c(Cl)c3)nc2n1 | – | – | – | – | 252
14 | Nc1ncc(-c2ccc(NCc3ccc(Cl)cc3)c([N+](=O)[O-])c2)cn1 | 3 | 25 | 17 | 5 | –
